Laboratory results taken from publication PMC4019989 (Clinical cancer research : an official journal of the …, 2009).

Columns and labels:
[1] = tested on: relapsed or refractory hematologic malignancies; assay: Antitumor activity; format: in vivo, human
Summary of the method: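 Relapsed/refractory MM, NHL, Hodgkin's or Waldenström's patients got the test compound as an i.v. push over 1–2 min on days 1–5, then 9 d rest (14-d cycles). Doses were 1.2–20 mg/m2, escalated in cohorts of three, continued until unacceptable toxicity or progression. Response used EBMT criteria (MM) and International Working Group criteria (NHL, Hodgkin's). For Waldenström's: complete = total resolution, partial = >50% resolution with no new disease.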

[2] = tested on: bortezomib-resistant MM cell lines; conditions: bortezomib-resistant MM cell lines and patient samples; cited from earlier work
[3] = preclinical studies; cited from earlier work
[4] = tested on: patients with relapsed or refractory hematologic malignancies; assay: Phase 1 dose escalation: adverse events, DLT, MTD; format: in vivo
[5] = All patients (N = 29), all dose cohorts

In the case of `CC(C)C[C@H](NC(=O)[C@H](CCc1ccccc1)NC(=O)CN1CCOCC1)C(=O)N[C@@H](Cc1ccccc1)C(=O)N[C@@H](CC(C)C)C(=O)[C@@]1(C)CO1` [carfilzomib], the “Subjects achieving objective tumor responses” value ([1]; 28 of 29 patients evaluable, all responders treated at 11 mg/m^2 and higher) is reported as “Four”, the “Subjects with stable disease” value ([1]; across all dose cohorts and diagnoses) is reported as “nine” and the “Patients with progressive disease while on study” value ([1]; all cohorts) is reported as 15 patients. The “Average duration on therapy of subjects with stable disease” value ([1]; eight cycles) was 116 days, the “IgA level by the end of the fifth cycle” value ([1]; person with IgA MM, 11 mg/m^2) was 235 mg/dL and the “IgA level within two cycles (10 doses)” value ([1]; person with IgA MM, 11 mg/m^2, from 709 mg/dL) was 297 mg/dL. For the same molecule, the “reduction in serum M-protein” value ([1]; person with Waldenström's macroglobulinemia, after two cycles of 15 mg/m^2) was 25%, the “Objective responses in subjects with plasma cell dyscrasias” value ([1]; treated at or above 11 mg/m^2, two MM, one Waldenström's macroglobulinemia) was “Three of six” and the Proliferation and apoptosis [2] was “inhibited proliferation and induced apoptosis”. The “Time for serum concentrations to approach the limit of assay detection” value [3] was at most 1 h, the “Grade 3 and 4 adverse events: ALT increased, Grades 3-4” value ([4]; All patients (N = 29), Table 4) was 1 (3) n (%) and the “Grade 3 and 4 adverse events: AST increased, Grade 3” value ([4]; All patients (N = 29), Table 4) was 1 (3) n (%). For the same molecule, the “Grade 3 and 4 adverse events: AST increased, Grade 4” value ([4]; All patients (N = 29), Table 4) was 0 (0) n (%), the “Grade 3 and 4 adverse events: AST increased, Grades 3-4” value ([4]; All patients (N = 29), Table 4) was 1 (3) n (%) and the “Grade 3 and 4 adverse events: Abdominal pain, Grade 3” value ([4]; All patients (N = 29), Table 4) was 1 (3) n (%). For the same molecule, the “Grade 3 and 4 adverse events: Abdominal pain, Grade 4” value ([4]; All patients (N = 29), Table 4) was 0 (0) n (%), the “Grade 3 and 4 adverse events: Abdominal pain, Grades 3-4” value ([4]; All patients (N = 29), Table 4) was 1 (3) n (%) and the “Grade 3 and 4 adverse events: Anemia, Grades 3-4” value ([4]; All patients (N = 29), Table 4) was 1 (3) n (%). The “Grade 3 and 4 adverse events: Any, Grade 3” value ([4]; All patients (N = 29), Table 4) was 11 (38) n (%), the “Grade 3 and 4 adverse events: Any, Grades 3-4” value ([4]; All patients (N = 29), Table 4) was 14 (48) n (%) and the “Grade 3 and 4 adverse events: Chills, Grade 3” value ([4]; All patients (N = 29), Table 4) was 1 (3) n (%). The “Grade 3 and 4 adverse events: Chills, Grade 4” value ([4]; All patients (N = 29), Table 4) was 0 (0) n (%), the “Grade 3 and 4 adverse events: Chills, Grades 3-4” value ([4]; All patients (N = 29), Table 4) was 1 (3) n (%) and the “Grade 3 and 4 adverse events: Disease progression, Grade 3” value ([4]; All patients (N = 29), Table 4) was 1 (3) n (%). For the same molecule, the “Grade 3 and 4 adverse events: Disease progression, Grade 4” value ([4]; All patients (N = 29), Table 4) was 0 (0) n (%), the “Grade 3 and 4 adverse events: Disease progression, Grades 3-4” value ([4]; All patients (N = 29), Table 4) was 1 (3) n (%) and the “Grade 3 and 4 adverse events: Hyperglycemia, Grade 3” value ([4]; All patients (N = 29), Table 4) was 1 (3) n (%). For the same molecule, the “Grade 3 and 4 adverse events: Hyperglycemia, Grade 4” value ([4]; All patients (N = 29), Table 4) was 0 (0) n (%), the “Grade 3 and 4 adverse events: Hyperglycemia, Grades 3-4” value ([4]; All patients (N = 29), Table 4) was 1 (3) n (%) and the “Grade 3 and 4 adverse events: Neutropenia, Grade 3” value ([4]; All patients (N = 29), Table 4) was 1 (3) n (%). For the same molecule, the “Grade 3 and 4 adverse events: Neutropenia, Grade 4” value ([4]; All patients (N = 29), Table 4) was 0 (0) n (%), the “Grade 3 and 4 adverse events: Neutropenia, Grades 3-4” value ([4]; All patients (N = 29), Table 4) was 1 (3) n (%) and the “Grade 3 and 4 adverse events: Pain, Grade 3” value ([4]; All patients (N = 29), Table 4) was 1 (3) n (%). The “Grade 3 and 4 adverse events: Pain, Grade 4” value ([4]; All patients (N = 29), Table 4) was 0 (0) n (%), the “Grade 3 and 4 adverse events: Pain, Grades 3-4” value ([4]; All patients (N = 29), Table 4) was 1 (3) n (%) and the “Grade 3 and 4 adverse events: Skin infection, Grade 3” value ([4]; All patients (N = 29), Table 4) was 1 (3) n (%). For the same molecule, the “Grade 3 and 4 adverse events: Skin infection, Grade 4” value ([4]; All patients (N = 29), Table 4) was 0 (0) n (%), the “Grade 3 and 4 adverse events: Skin infection, Grades 3-4” value ([4]; All patients (N = 29), Table 4) was 1 (3) n (%) and the “Grade 3 and 4 adverse events: Syncope, Grade 3” value ([4]; All patients (N = 29), Table 4) was 1 (3) n (%). The “Grade 3 and 4 adverse events: Syncope, Grade 4” value ([4]; All patients (N = 29), Table 4) was 0 (0) n (%), the “Grade 3 and 4 adverse events: Syncope, Grades 3-4” value ([4]; All patients (N = 29), Table 4) was 1 (3) n (%) and the “Grade 3 and 4 adverse events: Thrombocytopenia, Grade 3” value ([4]; All patients (N = 29), Table 4) was 0 (0) n (%). For the same molecule, the “Adverse event Any, All Grades” value [4, 5] was 29 (100) n (%), the “Adverse event Any, Grade 1” value [4, 5] was 4 (14) n (%) and the “Adverse event Any, Grade 2” value [4, 5] was 11 (38) n (%). For the same molecule, the “Adverse event Any, Grade 3” value [4, 5] was 11 (38) n (%), the “Adverse event Any, Grade 4” value [4, 5] was 3 (10) n (%) and the “Adverse event Constipation, All Grades” value [4, 5] was 6 (21) n (%). The “Adverse event Constipation, Grade 1” value [4, 5] was 5 (17) n (%), the “Adverse event Constipation, Grade 2” value [4, 5] was 1 (3) n (%) and the “Adverse event Constipation, Grade 3” value [4, 5] was 0 (0) n (%). The “Adverse event Constipation, Grade 4” value [4, 5] was 0 (0) n (%), the “Adverse event Cough, All Grades” value [4, 5] was 8 (28) n (%) and the “Adverse event Cough, Grade 1” value [4, 5] was 8 (28) n (%). For the same molecule, the “Adverse event Cough, Grade 2” value [4, 5] was 0 (0) n (%), the “Adverse event Cough, Grade 3” value [4, 5] was 0 (0) n (%) and the “Adverse event Cough, Grade 4” value [4, 5] was 0 (0) n (%). For the same molecule, the “Adverse event Diarrhea, All Grades” value [4, 5] was 10 (35) n (%), the “Adverse event Diarrhea, Grade 1” value [4, 5] was 7 (24) n (%) and the “Adverse event Diarrhea, Grade 2” value [4, 5] was 3 (10) n (%). For the same molecule, the “Adverse event Diarrhea, Grade 3” value [4, 5] was 0 (0) n (%), the “Adverse event Diarrhea, Grade 4” value [4, 5] was 0 (0) n (%) and the “Adverse event Pyrexia, Grade 1” value [4, 5] was 5 (17) n (%). The “Adverse event Pyrexia, Grade 2” value [4, 5] was 3 (10) n (%), the “Adverse event Pyrexia, Grade 3” value [4, 5] was 0 (0) n (%) and the “Adverse event Pyrexia, Grade 4” value [4, 5] was 0 (0) n (%). The “Patients who discontinued study treatment due to adverse events” value ([4]; Four of the 29 patients) was 14%, the “Patients with grade 2 anemia” value ([4]; across all cohorts) was “three” and the Incidence of anemia ([4]; across all cohorts, five patients, doses 1.2 to 15 mg/m^2) was 17%. For the same molecule, the “Adverse event Dyspnea, All Grades” value ([4]; human, in vivo) was 8 (28) n (%) and the “Adverse event Dyspnea, Grade 1” value ([4]; human, in vivo) was 6 (21) n (%).
